The source of these data is ChEMBL document CHEMBL1765040, “Synthesis and antiviral activity of N9-[3-fluoro-2-(phosphonomethoxy)propyl] analogues derived from N6-substituted adenines and 2,6-diaminopurines” (Bioorg Med Chem, 2011).

Each structure is given as a SMILES string. Activity calls are given as the source filed them. The rule behind the calls is not given here. Some results are limits rather than exact numbers.

Series [1] is described as follows: Cytotoxicity against human CEM cells assessed as minimum concentration required for morphological alteration by microscopic analysis. The series is classed as cell-based, CCRF-CEM.
Series [2] concerns Moloney murine sarcoma virus. The experiment in a line: Antiviral against Moloney murine sarcoma virus infected in mouse C3H/3T3 cells assessed as inhibition of virus-induced cell transformation after 6 days post infection by microscopic analysis. The series is classed as functional, organism-based. The conditions noted are these: C3H/3T3, 144 h. In outline:
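Murine embryo fibroblast C3H/3T3 monolayers infected with 75 focus-forming units of MSV, with test compound; transformation examined microscopically at day 6 postinfection. EC50 is the concentration inhibiting MSV-induced transformation by 50%.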

Series [3] has as its target N6-methyl-AMP deaminase, ADAL (Homo sapiens) (UniProt Q6DHV7). Nature of the series: Activity at human recombinant N6-methyl-AMP deaminase assessed as reaction rate after 60 mins by HPLC analysis.
For series [4], the system named is Human immunodeficiency virus 2. Nature of the series: Antiviral activity against HIV2 ROD infected in human CEM cells assessed as inhibition of virus-induced syncytium formation after 4 to 5 days by microscopic analysis. The series is classed as functional, organism-based. The settings on record: Human immunodeficiency virus 2, ISOLATE ROD, CCRF-CEM. In outline:
(§1)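 CEM cells (~3 × 10^5 cells/mL) infected with 100 CCID50 per mL of HIV-1(IIIB) or HIV-2(ROD), with compound dilutions; 4–5 days at 37 °C, humidified CO2 atmosphere. Giant (syncytium) cell formation scored microscopically; EC50 is the concentration inhibiting giant cell formation by 50%.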

Series [5] has as its system Human immunodeficiency virus 1. Nature of the series: Antiviral activity against HIV1 3B infected in human CEM cells assessed as inhibition of virus-induced syncytium formation after 4 to 5 days by microscopic analysis. The series is classed as functional, organism-based. The settings on record: Human immunodeficiency virus 1, 3B, CCRF-CEM. In outline: as §1
Series [6] can be described thus: Cytotoxicity against human CEM cells assessed as inhibition of cell proliferation after 72 hrs by coulter counter analysis. The series is classed as cell-based, CCRF-CEM. In outline: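 CEM cells, (5–7.5) × 10^4 per well, with test compound, grown 72 h at 37 °C in humidified CO2 atmosphere; cells counted by Coulter counter. IC50 is the concentration inhibiting proliferation by 50%.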

Series [7] can be described thus: Cytotoxicity against human MT4 cells. The series is classed as cell-based.
Series [8] has as its system Human immunodeficiency virus 1. Nature of the series: Antiviral activity against HIV1 infected in human MT4 cells assessed as inhibition of virus-induced cytopathicity. The series is classed as functional, organism-based. The settings on record: Human immunodeficiency virus 1, MT4.

Chain of N6-methyl-AMP deaminase, ADAL (Homo sapiens) (Q6DHV7 whole entry, looked up): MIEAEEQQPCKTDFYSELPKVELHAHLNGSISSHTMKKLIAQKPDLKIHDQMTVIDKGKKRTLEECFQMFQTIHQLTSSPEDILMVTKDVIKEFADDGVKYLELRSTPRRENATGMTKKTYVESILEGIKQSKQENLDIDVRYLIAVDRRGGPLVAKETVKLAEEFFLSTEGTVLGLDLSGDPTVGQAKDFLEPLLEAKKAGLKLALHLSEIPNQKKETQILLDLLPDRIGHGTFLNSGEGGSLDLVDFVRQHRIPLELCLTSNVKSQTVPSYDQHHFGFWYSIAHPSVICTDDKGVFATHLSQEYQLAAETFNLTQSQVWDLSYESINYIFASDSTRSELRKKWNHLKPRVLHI

As usually defined, the EC50 is the midpoint of the concentration-response curve. By CC50 is commonly meant the concentration giving 50% cytotoxicity. With `Nc1nc(NC2CC2)c2ncn(C[C@H](CF)OCP(=O)(O)O)c2n1`, the MCC in series [1] was above 100 µM. In addition, the figures for the concentration giving a half-maximal response (EC50) in series [2], in series [4] and in series [5] were 50 µM, 22.8 µM and 14.2 µM, respectively. In series [3], the Activity worked out at 64.5 nmol/min/mg. The 50% cytotoxic concentration (CC50) at 72 h in series [6] was above 278 µM.
Turning to `CCCNc1nc(N)nc2c1ncn2C[C@H](CF)OCP(=O)(O)O`, in series [1], the MCC was above 100 µM. For the same molecule, the concentration for a half-maximal effect (EC50) was above 100 µM in series [2], 22.4 µM in series [4] and 41.4 µM in series [5]. For the same molecule, the Activity in series [3] was determined as 4.17 nmol/min/mg. The CC50 at 72 h in series [6] was above 276 µM.
For the molecule `CCN(CC)c1nc(N)nc2c1ncn2C[C@H](CF)OCP(=O)(O)O`, the MCC in series [1] is above 100 µM. Besides, the EC50 in series [2], in series [4] and in series [5] was above 100 µM each time. Besides, in series [6], the CC50 at 72 h is above 100 µM.
`Nc1nc(O)c2ncn(C[C@H](CF)OCP(=O)(O)O)c2n1` came in with a CC50 in series [7] above 300 µM. Besides, the EC50 in series [8] was determined as 5.9 µM.
On to `CCN(CC)c1nc(N)nc2c1ncn2C[C@@H](CF)OCP(=O)(O)O`, for which the MCC in series [1] was above 100 µM. Further, the EC50 in series [2], in series [4] and in series [5] was above 100 µM in each case. Also, the CC50 at 72 h in series [6] was above 100 µM.
For the molecule `COCCNc1nc(N)nc2c1ncn2C[C@@H](CF)OCP(=O)(O)O`, in series [1], the MCC was above 100 µM. Further, the EC50 in series [2], in series [4] and in series [5] was above 100 µM throughout. Besides, in series [6], the CC50 at 72 h is above 100 µM.
On to `CN(C)CCNc1nc(N)nc2c1ncn2C[C@@H](CF)OCP(=O)(O)O`, for which the MCC in series [1] was above 100 µM. Further, the EC50 in series [2], in series [4] and in series [5] was above 100 µM each time. Moreover, in series [6], the CC50 at 72 h was above 100 µM.
Regarding `C[C@H](Cn1cnc2c(N)ncnc21)OCP(=O)(O)O` [TENOFOVIR ANHYDROUS], in series [1], the MCC is above 100 µM. Further, the figures for the 50% effective concentration (EC50) in series [4] and in series [5] were 3.2 µM and 4.6 µM, respectively. Besides, in series [6], the CC50 at 72 h was above 250 µM.
Regarding `CN(C)CCNc1nc(N)nc2c1ncn2C[C@H](CF)OCP(=O)(O)O`, the EC50 in series [5] was above 53 µM. Also, the 50% cytotoxic concentration (CC50) at 72 h in series [6] is above 53 µM.
For `Nc1nc(N2CCCC2)c2ncn(C[C@H](CF)OCP(=O)(O)O)c2n1`, the MCC in series [1] was above 100 µM. The EC50 in series [2], in series [4] and in series [5] was above 100 µM each time. For the same molecule, in series [6], the CC50 at 72 h is above 100 µM.
Regarding `Nc1ncnc2c1ncn2CCOCP(=O)(O)O` [ADEFOVIR], the MCC in series [1] was at least 100 µM. For the same molecule, the EC50 in series [2] was determined as 2.1 µM; in series [4], 7 µM; in series [5], 7.4 µM. Moreover, the CC50 at 72 h in series [6] was at least 250 µM.
For `C=CCNc1nc(N)nc2c1ncn2C[C@H](CF)OCP(=O)(O)O`, the MCC in series [1] was above 100 µM. Moreover, the EC50 in series [2] is 69 µM; in series [4], 36 µM; in series [5], 18 µM. The Activity in series [3] was 5.64 nmol/min/mg. Moreover, the half-maximal cytotoxic concentration (CC50) at 72 h in series [6] was above 278 µM.
In the case of `Nc1nc(NC2CC2)c2ncn(C[C@@H](CF)OCP(=O)(O)O)c2n1`, the MCC in series [1] is above 100 µM. In addition, the EC50 in series [2] worked out at 6.9 µM; in series [4], 11.1 µM; in series [5] it was 25.5 µM. Further, the Activity in series [3] stood at 1.98 nmol/min/mg. The CC50 at 72 h in series [6] is above 278 µM.
`CCCNc1nc(N)nc2c1ncn2C[C@@H](CF)OCP(=O)(O)O`: the MCC in series [1] was at least 100 µM. The EC50 was above 100 µM in series [2], above 276 µM in series [4] and above 276 µM in series [5]. Further, in series [3], the outcome was inactive. In addition, in series [6], the CC50 at 72 h was above 276 µM.
Regarding `CN(C)c1nc(N)nc2c1ncn2C[C@H](CF)OCP(=O)(O)O`, the MCC in series [1] is at least 100 µM. Further, the 50% effective concentration (EC50) in series [2] was above 20 µM; in series [4], 103 µM; in series [5] it was 51.7 µM. In addition, the Activity in series [3] was 23.6 nmol/min/mg. In addition, the CC50 at 72 h in series [6] was above 287 µM.
With `Nc1nc(N)c2ncn(C[C@@H](CF)OCP(=O)(O)O)c2n1`, the CC50 in series [7] is above 300 µM. In addition, in series [8], the EC50 was 15 µM.
The corresponding values for `Nc1nc(O)c2ncn(C[C@@H](CF)OCP(=O)(O)O)c2n1` are 103 µM and 3.9 µM.
In the same order, the values of `Nc1nc(N)c2ncn(C[C@H](CF)OCP(=O)(O)O)c2n1` are above 300 µM and 4.3 µM.
For the molecule `C=CCNc1nc(N)nc2c1ncn2C[C@@H](CF)OCP(=O)(O)O`, the MCC in series [1] was above 100 µM. In addition, the concentration for a half-maximal effect (EC50) in series [2] was above 100 µM; in series [4] it was above 247 µM; in series [5], above 247 µM. In addition, the result in series [3] was inactive. In addition, the CC50 at 72 h in series [6] is above 247 µM.
In the case of `COCCNc1nc(N)nc2c1ncn2C[C@H](CF)OCP(=O)(O)O`, the MCC in series [1] is above 100 µM. For the same molecule, the EC50 in series [2], in series [4] and in series [5] was above 100 µM throughout. In series [6], the CC50 at 72 h was above 100 µM.
With `CN(C)c1nc(N)nc2c1ncn2C[C@@H](CF)OCP(=O)(O)O`, in series [1], the MCC was above 100 µM. For the same molecule, the EC50 in series [2] is 45 µM; in series [4] it was 115 µM; in series [5], above 255 µM. Further, the Activity in series [3] turned out to be 8.07 nmol/min/mg. For the same molecule, in series [6], the CC50 at 72 h was above 255 µM.
Take `Nc1nc(N2CCCC2)c2ncn(C[C@@H](CF)OCP(=O)(O)O)c2n1`: the MCC in series [1] was at least 100 µM. The results for the EC50 in series [2], in series [4] and in series [5] were above 20 µM, above 100 µM and above 100 µM, respectively. The half-maximal cytotoxic concentration (CC50) at 72 h in series [6] was above 100 µM.
